Measurements from ChEMBL document CHEMBL1126929, “Syntheses of 2,5- and 2,6-difluoronorepinephrine, 2,5-difluoroepinephrine, and 2,6-difluorophenylephrine: effect of disubstitution with fluorine on adrenergic activity” (J Med Chem, 1993).

Experiments:
[1] = biological target: T1, Adrenergic receptor alpha-1 (Rattus norvegicus, UniProt P15823+P23944+P43140); experiment: Displacement of [3H]WB-4101 from adrenergic alpha 1 receptor of rat cerebral cortical membranes; format: cell membranes, Membrane
T1 sequence (P15823 whole entry): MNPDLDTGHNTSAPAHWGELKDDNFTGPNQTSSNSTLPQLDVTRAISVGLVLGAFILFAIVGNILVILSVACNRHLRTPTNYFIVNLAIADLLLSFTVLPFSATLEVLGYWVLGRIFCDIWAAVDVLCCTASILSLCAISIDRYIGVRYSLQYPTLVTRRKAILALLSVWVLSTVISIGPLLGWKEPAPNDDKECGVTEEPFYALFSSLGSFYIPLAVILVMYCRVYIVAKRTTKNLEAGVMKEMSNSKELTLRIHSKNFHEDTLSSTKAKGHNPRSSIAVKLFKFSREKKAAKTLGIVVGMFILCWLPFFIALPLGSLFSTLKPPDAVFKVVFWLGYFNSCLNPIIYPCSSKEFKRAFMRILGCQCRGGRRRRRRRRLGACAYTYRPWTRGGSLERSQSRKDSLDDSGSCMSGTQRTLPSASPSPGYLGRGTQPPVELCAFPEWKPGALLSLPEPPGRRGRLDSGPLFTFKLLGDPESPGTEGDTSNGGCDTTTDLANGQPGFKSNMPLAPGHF
T1 sequence (P23944 whole entry): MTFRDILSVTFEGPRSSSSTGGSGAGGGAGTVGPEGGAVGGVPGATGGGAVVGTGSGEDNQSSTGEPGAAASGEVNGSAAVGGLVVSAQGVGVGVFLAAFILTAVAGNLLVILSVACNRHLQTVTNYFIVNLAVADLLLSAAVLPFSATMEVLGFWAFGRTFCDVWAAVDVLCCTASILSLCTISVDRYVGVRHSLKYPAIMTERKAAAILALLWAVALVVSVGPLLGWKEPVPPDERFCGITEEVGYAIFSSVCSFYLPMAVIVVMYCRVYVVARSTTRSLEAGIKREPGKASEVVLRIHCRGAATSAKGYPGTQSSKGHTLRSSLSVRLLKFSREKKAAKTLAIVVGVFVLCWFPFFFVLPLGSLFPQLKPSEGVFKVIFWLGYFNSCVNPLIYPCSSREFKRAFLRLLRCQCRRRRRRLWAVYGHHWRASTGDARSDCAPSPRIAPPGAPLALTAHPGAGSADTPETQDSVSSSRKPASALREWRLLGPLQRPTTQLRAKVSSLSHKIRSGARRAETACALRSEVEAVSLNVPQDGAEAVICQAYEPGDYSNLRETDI
T1 sequence (P43140 whole entry): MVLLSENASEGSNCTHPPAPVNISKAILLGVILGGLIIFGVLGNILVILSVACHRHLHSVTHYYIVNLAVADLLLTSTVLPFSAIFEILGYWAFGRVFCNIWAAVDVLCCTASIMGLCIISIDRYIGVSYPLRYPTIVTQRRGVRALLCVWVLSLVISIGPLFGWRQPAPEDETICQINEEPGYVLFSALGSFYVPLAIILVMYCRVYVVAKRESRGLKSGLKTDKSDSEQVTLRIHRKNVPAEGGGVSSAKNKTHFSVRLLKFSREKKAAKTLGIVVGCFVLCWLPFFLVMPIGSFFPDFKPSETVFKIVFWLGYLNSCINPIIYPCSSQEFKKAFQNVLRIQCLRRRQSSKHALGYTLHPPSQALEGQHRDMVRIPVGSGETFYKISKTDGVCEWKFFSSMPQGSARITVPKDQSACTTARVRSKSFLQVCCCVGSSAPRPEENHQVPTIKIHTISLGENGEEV

[2] = biological target: Beta-2 adrenergic receptor (Rattus norvegicus, UniProt P10608); experiment: Binding affinity against adrenergic beta 2 receptor versus 1 nM [3H]dihydroalprenolol in rat […] cerebellar membranes; format: cell membranes, Cerebellum, Membrane
Cavia porcellus = species on record: Cavia porcellus; experiment: Effective concentration for stimulation of [3H]phosphoinositide formation in guinea pig synaptoneurosomes expressing alpha-1 receptor; format: functional
Outline: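 α1 agonism was read as stimulation of [³H]phosphoinositol formation in guinea pig synaptoneurosomes. EC50 is given as a mean. Efficacy is expressed relative to the parent amine set at 100.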

[3] = biological target: T2, Adrenergic receptor alpha-2 (Rattus norvegicus, UniProt P22086+P19328+P22909); experiment: Displacement of [3H]clonidine from adrenergic alpha 2 receptor of rat cerebral cortical membranes; format: cell membranes, Membrane
T2 sequence (P22086 whole entry): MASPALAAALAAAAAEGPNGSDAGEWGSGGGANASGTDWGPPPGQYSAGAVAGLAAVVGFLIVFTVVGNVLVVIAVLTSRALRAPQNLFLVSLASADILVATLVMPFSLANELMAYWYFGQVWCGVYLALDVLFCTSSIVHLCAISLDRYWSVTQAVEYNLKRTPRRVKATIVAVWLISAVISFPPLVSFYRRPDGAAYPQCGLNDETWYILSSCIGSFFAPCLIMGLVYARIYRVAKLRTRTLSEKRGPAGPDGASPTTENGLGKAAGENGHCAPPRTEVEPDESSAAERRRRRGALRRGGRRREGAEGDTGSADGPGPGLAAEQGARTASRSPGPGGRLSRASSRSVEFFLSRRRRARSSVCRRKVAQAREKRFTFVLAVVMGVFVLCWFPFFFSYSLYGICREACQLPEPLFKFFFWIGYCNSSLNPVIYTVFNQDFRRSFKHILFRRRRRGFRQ
T2 sequence (P19328 whole entry): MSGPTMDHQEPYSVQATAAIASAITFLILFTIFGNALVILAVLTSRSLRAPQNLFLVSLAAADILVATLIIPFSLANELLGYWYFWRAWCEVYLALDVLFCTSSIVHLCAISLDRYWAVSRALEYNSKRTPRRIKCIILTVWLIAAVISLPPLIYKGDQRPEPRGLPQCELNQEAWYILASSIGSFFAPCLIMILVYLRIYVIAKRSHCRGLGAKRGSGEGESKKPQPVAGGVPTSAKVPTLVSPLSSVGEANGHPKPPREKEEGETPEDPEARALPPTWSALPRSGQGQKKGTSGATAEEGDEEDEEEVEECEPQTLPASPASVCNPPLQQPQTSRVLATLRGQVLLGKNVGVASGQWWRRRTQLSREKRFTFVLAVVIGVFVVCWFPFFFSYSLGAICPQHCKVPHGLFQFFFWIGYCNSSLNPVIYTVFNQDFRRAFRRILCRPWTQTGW
T2 sequence (P22909 whole entry): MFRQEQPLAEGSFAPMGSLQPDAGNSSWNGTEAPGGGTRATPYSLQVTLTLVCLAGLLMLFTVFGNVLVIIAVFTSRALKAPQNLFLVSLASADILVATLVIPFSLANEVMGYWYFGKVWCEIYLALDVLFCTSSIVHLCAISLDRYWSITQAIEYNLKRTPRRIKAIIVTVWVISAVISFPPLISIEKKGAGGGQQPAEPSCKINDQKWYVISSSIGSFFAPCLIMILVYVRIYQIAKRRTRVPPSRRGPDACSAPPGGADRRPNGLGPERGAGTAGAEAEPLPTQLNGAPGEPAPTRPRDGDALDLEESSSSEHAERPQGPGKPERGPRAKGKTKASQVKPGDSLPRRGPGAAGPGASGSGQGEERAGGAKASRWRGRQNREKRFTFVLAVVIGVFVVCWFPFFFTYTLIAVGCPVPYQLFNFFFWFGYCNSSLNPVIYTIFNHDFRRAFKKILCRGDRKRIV

[4] = biological target: Beta-1 adrenergic receptor (Rattus norvegicus, UniProt P18090); experiment: Displacement of [3H]dihydroalprenolol from adrenergic beta 1 receptor of rat cerebral cortical membranes; format: cell membranes, Membrane
Adrenergic receptor beta = Adrenergic receptor beta (Rattus norvegicus, UniProt P18090+P10608+P26255); experiment: Stimulation of cyclic AMP accumulation in C6 glioma cells expressing adrenergic beta receptor; format: functional, cell-based
Outline: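 β agonism was read as stimulation of cyclic AMP accumulation in rat C6 glioma cells. EC50 is given as a mean. Efficacy is expressed relative to the parent amine set at 100.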

Chain of Beta-1 adrenergic receptor (P18090 whole entry): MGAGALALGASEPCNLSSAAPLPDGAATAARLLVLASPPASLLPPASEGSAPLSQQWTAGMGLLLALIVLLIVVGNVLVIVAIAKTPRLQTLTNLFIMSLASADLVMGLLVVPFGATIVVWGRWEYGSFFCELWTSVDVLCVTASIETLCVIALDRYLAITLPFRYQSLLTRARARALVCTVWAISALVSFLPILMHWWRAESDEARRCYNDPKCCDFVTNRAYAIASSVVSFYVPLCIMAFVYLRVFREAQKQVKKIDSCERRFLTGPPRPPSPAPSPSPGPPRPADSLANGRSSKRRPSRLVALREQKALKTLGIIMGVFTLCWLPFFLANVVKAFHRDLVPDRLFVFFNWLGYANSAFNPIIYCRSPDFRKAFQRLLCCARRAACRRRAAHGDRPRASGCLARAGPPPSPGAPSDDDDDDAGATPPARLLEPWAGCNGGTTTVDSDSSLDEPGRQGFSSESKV
Chain of Beta-2 adrenergic receptor (P10608 whole entry): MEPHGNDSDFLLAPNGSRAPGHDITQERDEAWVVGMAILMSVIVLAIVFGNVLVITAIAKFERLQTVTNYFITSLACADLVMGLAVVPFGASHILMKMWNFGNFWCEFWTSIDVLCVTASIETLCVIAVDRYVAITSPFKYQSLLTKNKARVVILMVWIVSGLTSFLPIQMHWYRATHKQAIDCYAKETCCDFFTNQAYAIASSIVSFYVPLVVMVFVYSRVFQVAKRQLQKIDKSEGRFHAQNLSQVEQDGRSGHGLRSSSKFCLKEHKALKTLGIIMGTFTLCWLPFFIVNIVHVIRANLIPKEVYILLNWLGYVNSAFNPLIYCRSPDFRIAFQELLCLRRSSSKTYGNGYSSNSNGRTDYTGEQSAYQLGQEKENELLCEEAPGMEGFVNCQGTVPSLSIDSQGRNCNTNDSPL

Row | SMILES | Ki [1] [µM] | Ki [2] [µM] | EC50 (Cavia porcellus) [µM] | Ki [3] [µM] | Ki [4] [µM] | EC50 (Adrenergic receptor beta) [µM]
1 | CNCC(O)c1cc(F)c(O)c(O)c1F (stereo not given) | 39 | 0.71 | 2.6 | 1.2 | 2.3 | –
2 | NCC(O)c1cc(O)c(O)c(F)c1 (stereo not given) | 2.3 | 5.5 | – | 0.15 | 1.5 | –
3 | NCC(O)c1cc(O)c(O)cc1F (stereo not given) | – | – | 4.2 | – | – | –
4 | NCC(O)c1ccc(O)c(O)c1F (stereo not given) | 23 | – | > 180 | 2.1 | – | –
5 | CNCC(O)c1cccc(O)c1F (stereo not given) | 17 | – | 80 | 1.2 | 4 | –
6 | NCC(O)c1cc(F)c(O)c(O)c1F (stereo not given) | 24 | – | 83 | 3.5 | 5.6 | –
7 | CNCC(O)c1c(F)ccc(O)c1F (stereo not given) | 17 | – | 4.3 | 0.94 | 81 | –
8 | CNCC(O)c1cc(O)c(O)cc1F (stereo not given) | – | – | – | 0.009 | 63 | > 1.5
9 | NCC(O)c1c(F)cc(O)c(O)c1F (stereo not given) | – | – | > 100 | 0.75 | > 50 | > 100
10 | CNCC(O)c1ccc(O)c(O)c1F (stereo not given) | – | – | – | 0.066 | – | –
11 | CNCC(O)c1cc(O)ccc1F (stereo not given) | 2.1 | – | 8 | 0.23 | 180 | –
12 | CNCC(O)c1ccc(F)c(O)c1 (stereo not given) | – | – | 16 | – | – | –
13 | CNC[C@H](O)c1ccc(O)c(O)c1 [EPINEPHRINE] | – | – | – | – | 1.2 | –
14 | CNC[C@H](O)c1cccc(O)c1 [PHENYLEPHRINE] | – | – | 6 | – | – | –
